Scp-1 inhibitor – blocks human Scp-1 phosphatase activity | Recombinant Scp1, phosphopeptide, malachite green phosphate absorbance | inhibition, % at 20 µM | 0.88% of 340,000 active;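 active = inhibition above about 50% at 20 µM, limit read from the data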;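 also: plate controls were DMSO wells with enzyme for no effect and wells lacking enzyme for full effect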
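Incubation: 45 min enzyme reaction at room temperature / System: truncated SCP-1 phosphatase (76-261aa) / Reagent: Phospho 17-mer peptide substrate / Buffer or medium: Acidic Tris acetate buffer with magnesium and detergent / Signal: absorbance at 630 nm / Doses: one concentration, 20 µM, with 1.0% DMSO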
STEP inh – inhibitors of human striatal-enriched phosphatase STEP | P54829 | recombinant STEP, OMFP fluorogenic substrate, fluorescence | inhibition, % at 20 µM | 0.25% of 360,000 active | AID 588621;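 active = inhibition at 20 µM, scaled per plate between control wells, above about 37%, limit read from the data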;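 also: 0% = DMSO with enzyme and substrate and 100% = substrate only without enzyme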
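System: STEP (striatal-enriched tyrosine phosphatase) enzyme, cell-free; medium: Bis-Tris pH 6.0 buffer with DTT, detergent; dosing: 20 µM, 1% DMSO; times: reaction 20 min, ambient temperature; detection: fluorescence, 480/540 nm; read-out basis: normalized % inhibition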
DNMT1 block – DNMT1 (human) enzyme inhibition; inhibition (reported as % activation of signal), % at 10 µM; P26358; AID 588458; 0.83% of 360,000 active; DNMT1 molecular beacon, Hinp1I cleavage, fluorescence; in the data active = inhibition above about 50%
SUMO1 PPI mod – alters human SUMO1 binding to SIM partners | P63165 | 0.33% of 360,000 active | SUMO1 binding to a labelled peptide, TR-FRET, 1 h | inhibition, % at 20 µM; in the data active = inhibition above about 37%
Target sequence (P63165 whole entry, looked up): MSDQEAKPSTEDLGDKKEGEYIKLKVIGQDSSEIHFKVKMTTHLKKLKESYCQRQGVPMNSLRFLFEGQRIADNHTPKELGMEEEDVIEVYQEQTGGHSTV
LMPTP block – LMPTP (human) inhibition; P24666; recombinant LMPTP-A, OMFP fluorogenic substrate, fluorescence intensity; inhibition, % at 20 µM; 0.22% of 360,000 active; AID 651560;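 active = compounds that cut the enzyme signal by at least half of the control window in the single-dose screen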;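 also: plate controls were DMSO wells with enzyme plus substrate for no effect and substrate without enzyme for full effect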
Target sequence (P24666 whole entry, looked up): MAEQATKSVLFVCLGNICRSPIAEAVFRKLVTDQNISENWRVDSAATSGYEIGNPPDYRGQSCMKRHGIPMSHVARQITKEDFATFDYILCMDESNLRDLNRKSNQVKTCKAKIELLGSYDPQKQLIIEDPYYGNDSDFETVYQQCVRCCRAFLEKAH
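Test system: LMPTP-A phosphatase enzyme; input: 0.625 nM LMPTP-A final; reagent: OMFP substrate, 400 µM final; compound dosing: 20 µM single dose, 3% DMSO; incubation: 50 min dark incubation at room temperature; measured by: endpoint fluorescence intensity from OMFP dephosphorylation; measure: % inhibition relative to no-enzyme and uninhibited control wells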
CSN deneddyl inh – blocks human CSN-mediated cullin deneddylation; Q92905; Purified CSN, SCF-Nedd8-OG deneddylation, fluorescence polarization; inhibition, % at 12.5 µM; 0.38% of 360,000 active; AID 651999;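 active = pattern-corrected inhibition above about 35%, with an unprinted fluorescence ratio check between 0.5 and 1.5, limit read from the data, passing the limit was not always enough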;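 also: 0% = enzyme with substrate and 100% = substrate without enzyme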
Target sequence (Q92905 whole entry, looked up, one chain of several): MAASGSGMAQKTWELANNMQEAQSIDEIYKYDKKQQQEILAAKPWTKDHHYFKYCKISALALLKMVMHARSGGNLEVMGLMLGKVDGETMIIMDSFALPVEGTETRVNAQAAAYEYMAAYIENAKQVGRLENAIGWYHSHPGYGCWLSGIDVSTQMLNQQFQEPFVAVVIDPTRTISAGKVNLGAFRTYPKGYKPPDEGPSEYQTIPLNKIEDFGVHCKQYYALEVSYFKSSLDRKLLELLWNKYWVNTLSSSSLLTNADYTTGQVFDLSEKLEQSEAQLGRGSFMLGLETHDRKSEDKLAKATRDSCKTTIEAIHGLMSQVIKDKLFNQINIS
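Material: purified human Csn5 enzyme expressed in HEK293T cells / Medium: Tris buffer pH 7.5, NaCl, DTT, Tween-20, trehalose, ovalbumin / Compound dosing: 12.5 µM single point / Schedule: 90 min incubation of compound, enzyme and substrate at room temperature / Signal: fluorescence polarization of the substrate / Control set: no-enzyme wells high, enzyme-with-substrate wells low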
Scp-1 conf – confirmation of human Scp-1 phosphatase inhibitors; inhibition, % at 20 µM; shares compounds with Scp-1 inhibitor; recombinant SCP-1 catalytic domain, phosphate release, malachite green absorbance; 61% of 2,500 active; AID 540281;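 also: plate controls were DMSO with enzyme for no effect and buffer wells lacking enzyme for full effect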
Scp-1 MG ctr – colorimetric interference in Scp-1 counter-screen | shares compounds with Scp-1 inhibitor | Colorimetric interference counterscreen, malachite green absorbance 630 nm | apparent inhibition (interference), % at 20 µM | 2,500 tested, under 10 active | AID 540313;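 also: compounds added after enzyme reaction finished so only phosphate colour detection is probed; plate controls were DMSO wells with completed Scp-1 reaction for no effect and substrate wells lacking enzyme for full effect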
Scp1 DSF – validation of human Scp-1 inhibitors by thermal shift binding; shares compounds with Scp-1 inhibitor; Recombinant SCP1, Sypro Orange thermal shift Tm; thermal shift relative to vanadate control, % at 40 µM; 25% of 1,500 active; AID 540329;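 active = substances whose mean melting-temperature shift, as a percentage of the reference inhibitor's shift, reaches about 5.3%, limit read from the data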;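 also: 0% = Tm of DMSO wells and 100% = Tm with sodium orthovanadate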
* hit, by the source's call. Rows were chosen to be rich in hits. Some 1.9% of all compounds tested hit in one or more screens of this group.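 The calls were made as follows, unless noted: active = inhibition of at least 30% at 20 µM; inactive = the rest.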

Results for Cc1nnsc1-c1c(C(=O)O)c(C)nn1-c1ccc(OC(F)(F)F)cc1 ?
Scp-1 inhibitor: 91*; STEP inh: 0; DNMT1 block: 0; SUMO1 PPI mod: 3; LMPTP block: -1; CSN deneddyl inh: 3; Scp-1 conf: -8; Scp-1 MG ctr: -11

Results for O=C(Nc1cccc(Cl)c1)Nc1nnc(CSCCOc2ccc(Cl)cc2)s1 ?
Scp-1 inhibitor: -8; STEP inh: 2; DNMT1 block: 22; SUMO1 PPI mod: -2; LMPTP block: 0; CSN deneddyl inh: -12

What do the screens show for `CCN1CCN(c2ccc(NC(=O)c3ccccc3F)cc2Cl)CC1`?
Scp-1 inhibitor: -3; STEP inh: -1; DNMT1 block: 0; SUMO1 PPI mod: 3; LMPTP block: -1; CSN deneddyl inh: -4

How did CCCOC(=O)c1ccc(OCC(O)CN2C(=O)NC(C)(C)C2=O)cc1 (stereo not drawn) do in these assays?
Scp-1 inhibitor: 65*; STEP inh: -1; DNMT1 block: 1; SUMO1 PPI mod: -3; LMPTP block: 0; CSN deneddyl inh: -2; Scp-1 conf: -8; Scp-1 MG ctr: -7

How did O=C(/C=C\Nc1ccc2c(c1)OCO2)c1ccc(Cl)s1 do in these assays?
Scp-1 inhibitor: 91*; STEP inh: 2; DNMT1 block: 8; SUMO1 PPI mod: -7; LMPTP block: 63*; CSN deneddyl inh: 21; Scp-1 conf: 75*; Scp-1 MG ctr: 0; Scp1 DSF: 0

How did O=C(c1cccc(C(F)(F)F)c1)C1CCCN(C(=O)CCCn2cncn2)C1 (stereo not drawn) do in these assays?
Scp-1 inhibitor: -5; STEP inh: 0; DNMT1 block: 1; SUMO1 PPI mod: -1; LMPTP block: -1; CSN deneddyl inh: -3

Results for O=C(CSc1nc2ccccc2c(=O)n1-c1ccc(F)cc1)Nc1ccc(C(=O)O)cc1 ?
Scp-1 inhibitor: -16; STEP inh: 1; DNMT1 block: 1; SUMO1 PPI mod: 4; LMPTP block: -2; CSN deneddyl inh: -1

Results for CCOC(=O)C(=O)Cc1cccnn1 ?
Scp-1 inhibitor: 75*; STEP inh: 3; DNMT1 block: 66*; SUMO1 PPI mod: 43*; LMPTP block: 6; CSN deneddyl inh: 17; Scp-1 conf: 44*; Scp-1 MG ctr: -23; Scp1 DSF: 12*

What do the screens show for `Cc1noc(C)c1CCC(=O)NC1CCCN(Cc2ccc(Cl)cc2)C1` (stereo not drawn)?
Scp-1 inhibitor: 5; STEP inh: 0; DNMT1 block: 4; SUMO1 PPI mod: 0; LMPTP block: -1; CSN deneddyl inh: 1

What do the screens show for `N#C/C(=C\c1cc2c(cc1Br)OCO2)c1ccc(C(=O)O)cc1`?
Scp-1 inhibitor: 52*; STEP inh: 3; DNMT1 block: 0; SUMO1 PPI mod: -16; LMPTP block: 0; CSN deneddyl inh: -2; Scp-1 conf: 68*; Scp-1 MG ctr: -5; Scp1 DSF: -1

What do the screens show for `CCOc1ccc(/C=C2\SC(=S)N(CCC(=O)Nc3ccc(C(=O)O)cc3)C2=O)cc1`?
Scp-1 inhibitor: 88*; STEP inh: 45*; DNMT1 block: 62*; SUMO1 PPI mod: 31; LMPTP block: 67*; CSN deneddyl inh: 6; Scp-1 conf: 60*; Scp-1 MG ctr: -20; Scp1 DSF: 5

How did C[N+](C)(C)CC/C=C1/c2ccccc2CSc2ccccc21 do in these assays?
Scp-1 inhibitor: 77*; STEP inh: 2; DNMT1 block: -3; SUMO1 PPI mod: 3; LMPTP block: 0; CSN deneddyl inh: 1; Scp-1 conf: 82*; Scp-1 MG ctr: -13; Scp1 DSF: -4

How did COc1cccc(N2[C@@H](CC(=O)O)c3cc(C(F)(F)F)ccc3S2(=O)=O)c1 do in these assays?
Scp-1 inhibitor: 104*; STEP inh: -2; DNMT1 block: 15; SUMO1 PPI mod: 9; LMPTP block: 0; CSN deneddyl inh: 2; Scp-1 conf: 69*; Scp-1 MG ctr: -19; Scp1 DSF: 3

Results for O=C(O)c1cccc(S(=O)(=O)Nc2ccc(-c3ccccc3)cc2)c1 ?
Scp-1 inhibitor: -1; STEP inh: 9; DNMT1 block: 4; SUMO1 PPI mod: 6; LMPTP block: -1; CSN deneddyl inh: 1

How did CC1CCN(S(=O)(=O)c2ccc3c(c2)C(Cl)(Cl)C(=O)N3)CC1 do in these assays?
STEP inh: 3; DNMT1 block: 14; SUMO1 PPI mod: 15; LMPTP block: -3; CSN deneddyl inh: 27

How did Cc1cc(C)n(-c2ccc(Oc3ccccc3)c(S(=O)(=O)O)c2)n1 do in these assays?
Scp-1 inhibitor: 65*; STEP inh: 37; DNMT1 block: 28; SUMO1 PPI mod: 1; LMPTP block: 4; CSN deneddyl inh: -9; Scp-1 conf: 47*; Scp-1 MG ctr: -17; Scp1 DSF: -4

Results for COc1ccc(/C=N/N=C2/NC(=O)C(CC(=O)O)S2)cc1OCc1ccccc1Cl (stereo not drawn) ?
Scp-1 inhibitor: 81*; STEP inh: 1; DNMT1 block: 3; SUMO1 PPI mod: 7; LMPTP block: -1; CSN deneddyl inh: -13; Scp-1 conf: 72*; Scp-1 MG ctr: -4; Scp1 DSF: -5

Results for O=C(c1nc2ccc(Cl)cn2c1CN1CCCC1)N1CCc2ccccc2C1 ?
Scp-1 inhibitor: 52*; STEP inh: -1; DNMT1 block: 14; SUMO1 PPI mod: 8; LMPTP block: 8; CSN deneddyl inh: -5; Scp-1 conf: 36*; Scp-1 MG ctr: -3; Scp1 DSF: 5

Results for O=C(O)c1ccc(CSc2nc3ccc(NC(=O)c4ccccc4C(=O)O)cc3s2)cc1 ?
Scp-1 inhibitor: 58*; STEP inh: 24; DNMT1 block: 4; SUMO1 PPI mod: -1; LMPTP block: 6; CSN deneddyl inh: -13; Scp-1 conf: 43*; Scp-1 MG ctr: -20; Scp1 DSF: -10

How did O=c1c(OC2OC(CO)C(O)C(O)C2O)c(-c2ccc(O)c(O)c2)oc2cc(O)cc(O)c12 (stereo not drawn) do in these assays?
Scp-1 inhibitor: -15; STEP inh: -1; DNMT1 block: 8; SUMO1 PPI mod: -5; LMPTP block: 0; CSN deneddyl inh: -1; Scp-1 conf: 2; Scp-1 MG ctr: -2

What do the screens show for `OCCc1ccc(NCCc2cccs2)cc1`?
STEP inh: -2; DNMT1 block: 5; SUMO1 PPI mod: 7; LMPTP block: -1; CSN deneddyl inh: 0

Results for CSCCC(NS(=O)(=O)c1ccc2c(c1)oc(=O)n2C)C(=O)NC1CCC(C)CC1 (stereo not drawn) ?
Scp-1 inhibitor: -22; STEP inh: 0; DNMT1 block: -2; SUMO1 PPI mod: 8; LMPTP block: -1; CSN deneddyl inh: -3; Scp-1 conf: 4; Scp-1 MG ctr: -6
